Results collected from several papers.
Each line is one published result; the experiments were not run side by side. pIC50: −log10 of the molar value.
Effect on: cell growth or viability

| SMILES | cell line | assay | conditions | pIC50 |
| --- | --- | --- | --- | --- |
| CSc1nc(/N=C/c2cccc(O)c2)n(-c2ccc(C(=O)O)cc2)n1 | RPE-1 | MTT |  | 4.46 |
| CC(C)[C@H](N)C(=O)N1CCC[C@H]1B(O)O | HEL | ATP luminescence | 48 h | < 4.22 |
| C[S@@+]([O-])CCCCN=C=S | Hepa-1c1c7 |  |  | 4.82 |
| NCCOc1cc(C(=O)Nc2cc(OCCN)c3ccccc3n2)nc(C(=O)Nc2cc(OCCN)c3ccccc3n2)c1 | U2OS | ATP luminescence | 72 h | 4.77 |
| CSc1nc(N)n(-c2ccc(C(=O)O)cc2)n1 | RPE-1 | MTT |  | 4.38 |
| Nc1ncc(-c2cnn(C3CCNCC3)c2)cc1-c1nnc(CC2CC2)o1 | NB-4 | trypan blue | 72 h | 6.07 |
| O=C(Nc1cc(OCCN2CCCC2)c2ccccc2n1)c1cc(Cl)cc(C(=O)Nc2cc(OCCN3CCCC3)c3ccccc3n2)n1 | U2OS | ATP luminescence | 72 h | 5.64 |
| Cc1ccc(O)c(/C=N/c2nc(Oc3ccccc3)nn2-c2ccc(C(=O)O)cc2)c1 | RPE-1 | MTT |  | 4.47 |
| CN(C)CCOc1cc(NC(=O)c2cc(Cl)cc(C(=O)Nc3cc(OCCN(C)C)c4ccccc4n3)n2)nc2ccccc12 | U2OS | ATP luminescence | 72 h | 5.66 |
| CN1c2ccccc2C(=O)N2[C@H](C(=O)Nc3ccc(/C=C/C(=O)NO)cc3)Cc3c([nH]c4ccccc34)[C@@H]12 | HEL |  |  | 6.47 |
| CSc1nc(/N=C/c2cc(Br)ccc2O)n(-c2ccc(C(=O)O)cc2)n1 | RPE-1 | MTT |  | 4.42 |
| CN(C)CCCOc1cc(NC(=O)c2cccc(C(=O)Nc3cc(OCCCN(C)C)c4ccccc4n3)n2)nc2ccccc12 | U2OS | ATP luminescence | 72 h | 5.68 |
| COc1cc(Nc2nccc(-c3cnn4nc(OC)ccc34)n2)cc(C(F)(F)F)c1 | SK-N-SH | ATP luminescence |  | 6.01 |
| Nc1nc(Oc2ccccc2)nn1-c1ccc(C(=O)O)cc1 | RPE-1 | MTT |  | 4.59 |
| CC(=O)c1ccc(O)cn1 | Hepa-1c1c7 | crystal violet | 48 h | < 4.00 |
| N[C@@H](CC(=O)N1CCN(C(c2ccc(F)cc2)c2ccc(F)cc2)CC1)C(=O)N1Cc2ccccc2C1 | NB-4 | ATP luminescence | 48 h | 5.88 |
| NCCCOc1cc(NC(=O)c2cc(Cl)cc(C(=O)Nc3cc(OCCCN)c4ccccc4n3)n2)nc2ccccc12 | U2OS | ATP luminescence | 72 h | 6.52 |
| COc1cc(-c2ncn(/C=C\C(=O)OC(C)C)n2)cc(C(F)(F)F)c1 | HEL |  | 72 h | 6.98 |
| CC[C@@H](C)[C@H](N)C(=O)N1Cc2ccccc2C1 | HEL | ATP luminescence | 48 h | < 4.22 |
| CC(=O)Oc1ccc2c(c1)C(C)=CC(C)(C)N2Cc1ccccc1 | PLC5 | MTT | 72 h | 4.74 |
| CCCCc1ccc2[nH]c(NC(=O)OC)nc2c1 | SCC-9 | CCK-8 | 72 h | 7.11 |
| COc1cc(OC)c2c(=O)cc(-c3ccc(N(C)C)cc3)oc2c1-c1c(OC)cc(OC)c2c(=O)cc(-c3ccc(N(C)C)cc3)oc12 | HeLa | MTT | 48 h | 4.36 |
| CC(C)C[C@H](NC(=O)[C@H](Cc1ccccc1)NC(=O)c1cnccn1)B(O)O | SK-N-SH | ATP luminescence |  | 8.10 |
| CSc1nc(NC(=S)NCCc2ccccc2)n(-c2ccc(C(=O)O)cc2)n1 | RPE-1 | MTT |  | 4.55 |
| NCCCOc1cc(NC(=O)c2cc(OCc3c[nH]nn3)cc(C(=O)Nc3cc(OCCCN)c4ccccc4n3)n2)nc2ccccc12 | U2OS | ATP luminescence | 72 h | < 4.40 |
| CS(=O)(=O)c1nc(N)n(-c2ccc(C(=O)O)cc2)n1 | RPE-1 | MTT |  | 4.47 |
| CN(C)CCCOc1cc(NC(=O)c2cc(Cl)cc(C(=O)Nc3cc(OCCCN(C)C)c4ccccc4n3)n2)nc2ccccc12 | U2OS | ATP luminescence | 72 h | 5.74 |
| COc1cc(/C=N/c2nc(SC)nn2-c2ccc(C(=O)O)cc2)ccc1O | RPE-1 | MTT |  | 4.53 |
| NCCOc1cc(NC(=O)c2cc(OCc3c[nH]nn3)cc(C(=O)Nc3cc(OCCN)c4ccccc4n3)n2)nc2ccccc12 | U2OS | ATP luminescence | 72 h | < 4.40 |
